Experimental data published in ChEMBL document CHEMBL1687796, “Synthesis and spectrum of the neoglycoside ACHN-490” (2010).
Converted amounts (≈) assume the structure as drawn.

Tests used:
[1] = tested on: Staphylococcus epidermidis; test: Antibacterial activity against aminoglycoside-resistant Staphylococcus epidermidis expressing ANT(4',4'')-2 by broth microdilution method; assay type: functional
Method in brief: (§1)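 Clinical aminoglycoside-resistant isolates were each carrying a single aminoglycoside-modifying enzyme. […] MICs were determined by CLSI broth microdilution.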

Acinetobacter baumannii [2] = test: Antibacterial activity against Acinetobacter baumannii ATCC 19606 by broth microdilution method; assay type: functional; details: ATCC 19606 = CIP 70.34 = JCM 6841
Method in brief: (§2)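 MICs were measured by broth microdilution following CLSI guidance. The strains formed a 25-strain screening panel with diverse aminoglycoside resistance mechanisms. The panel included Gram-negative and S. aureus strains carrying key aminoglycoside-modifying enzymes, strains with altered permeability or efflux, and an armA ribosomal methyltransferase strain.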

Escherichia coli [3] = test: Antibacterial activity against aminoglycoside-resistant Escherichia coli expressing armA methylase by broth microdilution method; assay type: functional; method in brief: as §2
Staphylococcus aureus [4] = test: microbe, parasite or virus in culture; details: ATCC 29213
Serratia marcescens [5] = test: Antibacterial activity against aminoglycoside-resistant Serratia marcescens expressing AAC(6')-1 by broth microdilution method; assay type: functional; method in brief: as §1
Klebsiella oxytoca [6] = test: Antibacterial activity against aminoglycoside-resistant Klebsiella oxytoca expressing AAC(6')-1 by broth microdilution method; assay type: functional; method in brief: as §1
Enterobacter sp. = test: Antibacterial activity against Enterobacter spp. by broth microdilution method; assay type: functional
Method in brief: (§3)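 MICs were determined by CLSI broth microdilution against clinical isolate panels that included aminoglycoside-resistant isolates. […] MIC90 was derived per group and not calculated when n was <10. Imipenem, ceftobiprole, ciprofloxacin and tigecycline MICs were also determined for the resistant isolates.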

Pseudomonas aeruginosa [7] = test: Antibacterial activity against Pseudomonas aeruginosa expressing AAC(3)-1 by broth microdilution method; assay type: functional
Acinetobacter = test: Antibacterial activity against aminoglycoside-resistant Acinetobacter spp. expressing APH(3')-6 by broth microdilution method; assay type: functional; method in brief: as §1
Klebsiella oxytoca [8] = test: Antibacterial activity against aminoglycoside-resistant Klebsiella oxytoca expressing AAC(3)-2 by broth microdilution method; assay type: functional; method in brief: as §1
Escherichia coli [9] = test: Antibacterial activity against aminoglycoside-resistant Escherichia coli expressing AAC(3)-IVa by broth microdilution method
Pseudomonas aeruginosa [10] = test: Antibacterial activity against wild type Pseudomonas aeruginosa expressing efflux pump by broth microdilution method; assay type: functional
Method in brief: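 MIC was determined by CLSI broth microdilution, read in μg/ml. The strain came from a 25-strain screening panel with diverse aminoglycoside resistance mechanisms. The panel included strains with changes in permeability or efflux, key aminoglycoside-modifying enzymes and an armA methyltransferase strain.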

Staphylococcus aureus [11] = test: microbe, parasite or virus in culture
Serratia marcescens [12] = test: Antibacterial activity against aminoglycoside-resistant Serratia marcescens expressing ANT(2'')-I by broth microdilution method
Klebsiella pneumoniae [13] = test: Antibacterial activity against aminoglycoside-resistant Klebsiella pneumoniae expressing AAC(3)-2 by broth microdilution method; assay type: functional; method in brief: as §1
Enterobacter cloacae [14] = test: Antibacterial activity against aminoglycoside-resistant Enterobacter cloacae expressing AAC(3)-2 by broth microdilution method; assay type: functional; method in brief: as §1
Pseudomonas aeruginosa [15] = test: Antibacterial activity against efflux pump deficient Pseudomonas aeruginosa by broth microdilution method; assay type: functional
Escherichia coli [16] = test: Antibacterial activity against aminoglycoside-resistant Escherichia coli expressing AAC(3)-2 by broth microdilution method; assay type: functional; method in brief: as §1
Klebsiella pneumoniae [17] = test: Antibacterial activity against aminoglycoside-resistant Klebsiella pneumoniae expressing AAC(3)-1 by broth microdilution method; assay type: functional; method in brief: as §1
Enterobacter cloacae [18] = test: Antibacterial activity against aminoglycoside-resistant Enterobacter cloacae expressing AAC(6')-1 by broth microdilution method; assay type: functional; method in brief: as §1
[19] = tested on: Staphylococcus epidermidis; test: Antibacterial activity against aminoglycoside-resistant Staphylococcus epidermidis expressing APH(3')-3 by broth microdilution method; assay type: functional
Serratia marcescens [20] = test: Antibacterial activity against aminoglycoside-resistant Serratia marcescens expressing ANT(2''), AAC(6') by broth microdilution method; assay type: functional; method in brief: as §2
Serratia sp. = test: Antibacterial activity against Serratia spp. by broth microdilution method; assay type: functional; details: Serratia sp. (in: enterobacteria); method in brief: as §3
Citrobacter freundii = test: Antibacterial activity against aminoglycoside-resistant Citrobacter freundii expressing AAC(6')-1 by broth microdilution method; assay type: functional; method in brief: as §1
Acinetobacter baumannii [21] = test: Antibacterial activity against aminoglycoside-resistant Acinetobacter baumannii expressing […] by broth microdilution method; assay type: functional; method in brief: as §1
Pseudomonas aeruginosa [22] = test: Antibacterial activity against aminoglycoside-resistant Pseudomonas aeruginosa expressing AAC(6')-2 by broth microdilution method; assay type: functional; method in brief: as §1
Citrobacter = test: Antibacterial activity against Citrobacter spp. by broth microdilution method; assay type: functional; method in brief: as §3
Pluralibacter gergoviae = test: Antibacterial activity against aminoglycoside-resistant Enterobacter gergoviae expressing ANT(2'')-I by broth microdilution method
Staphylococcus aureus [23] = test: Antibacterial activity against aminoglycoside-resistant Staphylococcus aureus expressing ANT(4',4'')-2 by broth microdilution method; assay type: functional; method in brief: as §1
Pseudomonas aeruginosa [24] = test: Antibacterial activity against Pseudomonas aeruginosa ATCC 27853 by broth microdilution method; assay type: functional
Escherichia coli [25] = test: Antibacterial activity against aminoglycoside-resistant Escherichia coli expressing ANT(2'')-I by broth microdilution method
[26] = tested on: Staphylococcus epidermidis; test: Antibacterial activity against aminoglycoside-resistant Staphylococcus epidermidis expressing APH(2'') + AAC(6')-1 by broth microdilution method; assay type: functional; method in brief: as §1
Escherichia coli [27] = test: Antibacterial activity against aminoglycoside-resistant Escherichia coli expressing ANT(6')-1 by broth microdilution method; assay type: functional; method in brief: as §1
Serratia liquefaciens = test: Antibacterial activity against aminoglycoside-resistant Serratia liquefaciens expressing AAC(3)-2 by broth microdilution method; assay type: functional; method in brief: as §1
Klebsiella pneumoniae [28] = test: Antibacterial activity against aminoglycoside-resistant Klebsiella pneumoniae expressing AAC(3)-4 by broth microdilution method; assay type: functional; method in brief: as §1
Pseudomonas aeruginosa [29] = test: Antibacterial activity against Pseudomonas aeruginosa by broth microdilution method; assay type: functional; method in brief: as §3
Pseudomonas aeruginosa [30] = test: Antibacterial activity against aminoglycoside-resistant Pseudomonas aeruginosa expressing ANT(2'')-1 by broth microdilution method; assay type: functional; method in brief: as §1
Klebsiella aerogenes = test: Antibacterial activity against aminoglycoside-resistant Enterobacter aerogenes expressing AAC(3)-2 by broth microdilution method; assay type: functional; method in brief: as §1
Acinetobacter baumannii [31] = test: Antibacterial activity against aminoglycoside-resistant Acinetobacter baumannii expressing ANT(2'')-1 by broth microdilution method; assay type: functional; method in brief: as §1
Acinetobacter sp. = test: Antibacterial activity against Acinetobacter spp. by broth microdilution method; assay type: functional; method in brief: as §3
Staphylococcus aureus [32] = test: Antibacterial activity against aminoglycoside-resistant Staphylococcus aureus expressing APH(2'') + AAC(6')-1 by broth microdilution method; assay type: functional; method in brief: as §1
Staphylococcus aureus [33] = test: microbe, parasite or virus in culture; remark: listed apart in the source
Pseudomonas aeruginosa [34] = test: Antibacterial activity against Pseudomonas aeruginosa expressing mexXY operon by broth microdilution method; assay type: functional; method in brief: as §2
[35] = Antibacterial activity against indole positive Proteae by broth microdilution method; assay type: functional; method in brief: as §3
Staphylococcus aureus [36] = test: Antibacterial activity against aminoglycoside-resistant Staphylococcus aureus expressing APH(2'') + AAC(6') by broth microdilution method; assay type: functional; method in brief: as §2
Escherichia coli [37] = test: Antibacterial activity against Escherichia coli by broth microdilution method; assay type: functional; method in brief: as §3

NCC[C@H](O)C(=O)N[C@@H]1C[C@H](N)[C@@H](O[C@H]2O[C@H](CN)[C@@H](O)[C@H](O)[C@H]2O)[C@H](O)[C@H]1O[C@H]1O[C@H](CO)[C@@H](O)[C@H](N)[C@H]1O [AMIKACIN]
MIC [1]: 13 µg/mL (≈ 22.2 µM)
MIC (Acinetobacter baumannii [2]): 16 µg/mL (≈ 27.3 µM)
MIC (Escherichia coli [3]): > 64 µg/mL
MIC (Staphylococcus aureus [4]): 4 µg/mL (≈ 6.83 µM)
MIC (Serratia marcescens [5]): 30 µg/mL (≈ 51.2 µM)
MIC (Klebsiella oxytoca [6]): 30 µg/mL (≈ 51.2 µM)
MIC50 (Enterobacter sp.): 8 µg/mL (≈ 13.7 µM)
MIC90 (Enterobacter sp.): 64 µg/mL (≈ 109 µM)
MIC (Pseudomonas aeruginosa [7]): 4 µg/mL (≈ 6.83 µM)
MIC (Acinetobacter): > 64 µg/mL
MIC (Klebsiella oxytoca [8]): 4 µg/mL (≈ 6.83 µM)
MIC (Escherichia coli [9]): 4 µg/mL (≈ 6.83 µM)
MIC (Pseudomonas aeruginosa [10]): 4 µg/mL (≈ 6.83 µM)
MIC (Staphylococcus aureus [11]): 2 µg/mL (≈ 3.42 µM)
MIC (Serratia marcescens [12]): 2 µg/mL (≈ 3.42 µM)
MIC (Klebsiella pneumoniae [13]): 4 µg/mL (≈ 6.83 µM)
MIC (Enterobacter cloacae [14]): 4 µg/mL (≈ 6.83 µM)
MIC (Pseudomonas aeruginosa [15]): 0.5 µg/mL (≈ 0.854 µM)
MIC (Escherichia coli [16]): 4 µg/mL (≈ 6.83 µM)
MIC (Klebsiella pneumoniae [17]): 4 µg/mL (≈ 6.83 µM)
MIC (Enterobacter cloacae [18]): 30 µg/mL (≈ 51.2 µM)
MIC [19]: 4 µg/mL (≈ 6.83 µM)
MIC (Serratia marcescens [20]): 8 µg/mL (≈ 13.7 µM)
MIC50 (Serratia sp.): 8 µg/mL (≈ 13.7 µM)
MIC (Citrobacter freundii): 30 µg/mL (≈ 51.2 µM)
MIC (Acinetobacter baumannii [21]): 4 µg/mL (≈ 6.83 µM)
MIC (Pseudomonas aeruginosa [22]): 14 µg/mL (≈ 23.9 µM)
MIC50 (Citrobacter): 32 µg/mL (≈ 54.6 µM)
MIC (Pluralibacter gergoviae): 2 µg/mL (≈ 3.42 µM)
MIC (Staphylococcus aureus [23]): 13 µg/mL (≈ 22.2 µM)
MIC (Pseudomonas aeruginosa [24]): 2 µg/mL (≈ 3.42 µM)
MIC (Escherichia coli [25]): 2 µg/mL (≈ 3.42 µM)
MIC [26]: 18 µg/mL
MIC (Escherichia coli [27]): 32 µg/mL (≈ 54.6 µM)
MIC (Serratia liquefaciens): 4 µg/mL (≈ 6.83 µM)
MIC (Klebsiella pneumoniae [28]): 2 µg/mL (≈ 3.42 µM)
MIC50 (Pseudomonas aeruginosa [29]): 16 µg/mL (≈ 27.3 µM)
MIC90 (Pseudomonas aeruginosa [29]): > 64 µg/mL
MIC (Pseudomonas aeruginosa [30]): 8 µg/mL (≈ 13.7 µM)
MIC (Klebsiella aerogenes): 4 µg/mL (≈ 6.83 µM)
MIC (Acinetobacter baumannii [31]): 16 µg/mL (≈ 27.3 µM)
MIC50 (Acinetobacter sp.): > 64 µg/mL
MIC90 (Acinetobacter sp.): > 64 µg/mL
MIC (Staphylococcus aureus [32]): 18 µg/mL
MIC (Staphylococcus aureus [33]): > 64 µg/mL
MIC (Pseudomonas aeruginosa [34]): 4 µg/mL (≈ 6.83 µM)
MIC50 [35]: 8 µg/mL (≈ 13.7 µM)
MIC (Staphylococcus aureus [36]): 64 µg/mL
MIC50 (Escherichia coli [37]): 16 µg/mL (≈ 27.3 µM)
MIC90 (Escherichia coli [37]): 32 µg/mL (≈ 54.6 µM)
